Measured values from ChEMBL document CHEMBL1145935, “Novel sst(4)-selective somatostatin (SRIF) agonists. 4. Three-dimensional consensus structure by NMR” (J Med Chem, 2003).
Where “and” joins values, the source holds several entries; their conditions need not be identical. Identical values can stand only once.

Assays:
[1] = molecular target: Somatostatin receptor type 3 (Homo sapiens, UniProt P32745); assay: Binding affinity towards human Somatostatin receptor type 3 using 125I-[Leu8,DTrp22,Tyr25]SRIF-28 as radioligand
Method in brief: (§1)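 Competitive radioligand displacement on cloned somatostatin receptors, with non-selective 125I-[Leu8,DTrp22,Tyr25]SRIF-28 as the tracer. IC50 (nM) is taken from the displacement curves. Separate determinations are listed individually, or their number is given in parentheses.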

[2] = molecular target: Somatostatin receptor type 2 (Homo sapiens, UniProt P30874); assay: Binding affinity towards human Somatostatin receptor type 2 using 125I-[Leu8,DTrp22,Tyr25]SRIF-28 as radioligand; method in brief: as §1
[3] = molecular target: Somatostatin receptor type 4 (Homo sapiens, UniProt P31391); assay: Binding affinity towards human Somatostatin receptor type 4 using 125I-[Leu8,DTrp22,Tyr25]SRIF-28 as radioligand
[4] = molecular target: Somatostatin receptor type 5 (Homo sapiens, UniProt P35346); assay: Binding affinity towards human Somatostatin receptor type 5 using 125I-[Leu8,DTrp22,Tyr25]SRIF-28 as radioligand; method in brief: as §1
[5] = molecular target: Somatostatin receptor type 1 (Homo sapiens, UniProt P30872); assay: Binding affinity towards human Somatostatin receptor type 1 using 125I-[Leu8,DTrp22,Tyr25]SRIF-28 as radioligand; method in brief: as §1
Chain of Somatostatin receptor type 1 (P30872 whole entry): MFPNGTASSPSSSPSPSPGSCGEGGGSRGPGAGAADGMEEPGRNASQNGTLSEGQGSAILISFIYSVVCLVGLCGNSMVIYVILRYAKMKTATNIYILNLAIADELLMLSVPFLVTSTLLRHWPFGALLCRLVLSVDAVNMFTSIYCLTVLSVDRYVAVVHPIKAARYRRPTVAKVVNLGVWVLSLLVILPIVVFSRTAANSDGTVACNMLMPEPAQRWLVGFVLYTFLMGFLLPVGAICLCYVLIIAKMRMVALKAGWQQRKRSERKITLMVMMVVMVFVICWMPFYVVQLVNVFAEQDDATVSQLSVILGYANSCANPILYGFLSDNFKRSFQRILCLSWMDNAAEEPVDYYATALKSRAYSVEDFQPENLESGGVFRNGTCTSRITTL

Chain of Somatostatin receptor type 5 (P35346 whole entry): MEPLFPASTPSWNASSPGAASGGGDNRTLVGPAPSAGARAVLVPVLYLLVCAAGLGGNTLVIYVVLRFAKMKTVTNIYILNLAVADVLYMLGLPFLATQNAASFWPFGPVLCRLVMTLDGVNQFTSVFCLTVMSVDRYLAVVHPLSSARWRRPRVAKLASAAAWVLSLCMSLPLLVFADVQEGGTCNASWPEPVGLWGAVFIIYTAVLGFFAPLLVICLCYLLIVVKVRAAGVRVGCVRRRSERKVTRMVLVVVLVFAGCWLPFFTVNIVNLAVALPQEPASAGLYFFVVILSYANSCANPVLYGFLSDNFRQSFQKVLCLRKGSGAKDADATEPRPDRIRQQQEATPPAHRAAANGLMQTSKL
Chain of Somatostatin receptor type 2 (P30874 whole entry): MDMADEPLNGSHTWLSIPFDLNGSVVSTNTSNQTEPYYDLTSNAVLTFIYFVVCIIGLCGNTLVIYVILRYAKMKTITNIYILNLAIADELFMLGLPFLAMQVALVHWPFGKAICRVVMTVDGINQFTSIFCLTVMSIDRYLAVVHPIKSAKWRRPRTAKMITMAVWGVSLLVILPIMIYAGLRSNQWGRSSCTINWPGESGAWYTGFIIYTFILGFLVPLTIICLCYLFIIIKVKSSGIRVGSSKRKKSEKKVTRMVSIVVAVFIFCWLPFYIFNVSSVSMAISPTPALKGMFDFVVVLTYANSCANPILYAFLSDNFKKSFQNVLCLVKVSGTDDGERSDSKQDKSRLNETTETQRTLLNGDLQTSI
Chain of Somatostatin receptor type 3 (P32745 whole entry): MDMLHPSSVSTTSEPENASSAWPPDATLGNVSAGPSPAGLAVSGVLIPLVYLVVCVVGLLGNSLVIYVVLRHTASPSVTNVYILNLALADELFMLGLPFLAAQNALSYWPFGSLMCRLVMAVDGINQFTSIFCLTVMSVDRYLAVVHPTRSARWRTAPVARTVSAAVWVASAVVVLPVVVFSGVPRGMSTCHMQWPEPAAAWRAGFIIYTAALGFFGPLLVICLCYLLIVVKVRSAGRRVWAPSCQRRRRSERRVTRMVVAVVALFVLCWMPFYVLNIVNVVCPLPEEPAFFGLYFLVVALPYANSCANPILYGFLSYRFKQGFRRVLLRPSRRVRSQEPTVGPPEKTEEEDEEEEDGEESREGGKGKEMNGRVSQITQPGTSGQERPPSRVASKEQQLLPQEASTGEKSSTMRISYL
Chain of Somatostatin receptor type 4 (P31391 whole entry): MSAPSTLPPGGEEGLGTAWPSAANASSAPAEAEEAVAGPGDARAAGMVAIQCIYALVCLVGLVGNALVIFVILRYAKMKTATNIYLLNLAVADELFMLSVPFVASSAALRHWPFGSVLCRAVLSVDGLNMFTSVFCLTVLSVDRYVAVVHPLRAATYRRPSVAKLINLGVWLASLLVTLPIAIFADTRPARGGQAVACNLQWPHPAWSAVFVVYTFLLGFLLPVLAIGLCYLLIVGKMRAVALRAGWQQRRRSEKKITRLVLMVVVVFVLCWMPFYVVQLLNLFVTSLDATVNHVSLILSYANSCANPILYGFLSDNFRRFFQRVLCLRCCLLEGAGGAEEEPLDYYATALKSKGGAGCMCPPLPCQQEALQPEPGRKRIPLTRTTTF

| SMILES | IC50 [1] | IC50 [2] | IC50 [3] | IC50 [4] | IC50 [5] |
| --- | --- | --- | --- | --- | --- |
| C[C@@H](O)[C@@H]1NC(=O)[C@H](CCCCN)NC(=O)[C@H]([C@@H](C)c2ccc3ccccc3c2)NC(=O)[C@H](Cc2ccc(O)cc2)NC(=O)[C@H](Cc2ccccc2)NC(=O)[C@@H](N)CSSC[C@@H](C(=O)O)NC(=O)[C@H](Cc2ccccc2)NC1=O | 825 nM | 194 nM | 2.8 nM | 360 nM | – |
| C[C@@H](O)[C@@H]1NC(=O)[C@H](CCCCN)NC(=O)[C@H]([C@@H](C)c2ccc3ccccc3c2)NC(=O)[C@H](Cc2ccc(O)cc2)NC(=O)[C@H](Cc2ccccc2)NC(=O)[C@H](N)CSSC[C@@H](C(=O)O)NC(=O)[C@H](Cc2ccccc2)NC1=O | 664 nM | 339 nM | 3.5 nM | 668 nM | > 10000 nM |
| C[C@H](c1ccc2ccccc2c1)[C@@H]1NC(=O)[C@H](Cc2ccc(O)cc2)NC(=O)[C@H](Cc2ccccc2)NC(=O)[C@H](N)CSSC[C@@H](C(=O)O)NC(=O)[C@H](Cc2ccccc2)NC(=O)[C@H]([C@@H](C)O)NC(=O)[C@H](CCCCN)NC1=O | 18 nM | 30 nM | 2.3 nM | 18 nM | 410 nM |
| C[C@@H]1NC(=O)[C@H](Cc2ccccc2)NC(=O)[C@@H](N)CSSC[C@@H](C(=O)O)NC(=O)[C@H](C)NC(=O)[C@H]([C@@H](C)O)NC(=O)[C@H](CCCCN)NC(=O)[C@@H](Cc2c[nH]c3ccccc23)NC1=O | > 10000 nM | > 1000 nM and 962 nM | – | > 1000 nM | > 10000 nM |
| C[C@@H]1NC(=O)[C@H](Cc2ccccc2)NC(=O)[C@@H](N)CSSC[C@@H](C(=O)O)NC(=O)[C@H](C)NC(=O)[C@H]([C@@H](C)O)NC(=O)[C@H](CCCCN)NC(=O)[C@H](Cc2c[nH]c3ccccc23)NC1=O | > 10000 nM | > 10000 nM | – | > 1000 nM | > 10000 nM |
| C[C@@H](O)[C@@H]1NC(=O)[C@H](CCCCN)NC(=O)[C@H](Cc2c[nH]c3ccccc23)NC(=O)N(C)[C@@H](C(=O)c2ccccc2)NC(=O)[C@@H](Cc2ccccc2)NC(=O)[C@@H](N)CSSC[C@@H](C(=O)O)NC(=O)[C@H](Cc2ccccc2)NC1=O (stereo in doubt) | 403 nM | > 1000 nM | 5.4 nM | > 1000 nM | > 10000 nM |
| C[C@@H](O)[C@@H]1NC(=O)[C@H](CCCCN)NC(=O)[C@@H](Cc2c[nH]c3ccccc23)NC(=O)N(C)[C@H](C(=O)c2ccccc2)NC(=O)[C@H](Cc2ccccc2)NC(=O)[C@@H](N)CSSC[C@@H](C(=O)O)NC(=O)[C@H](Cc2ccccc2)NC1=O (stereo in doubt) | > 1000 nM | > 1000 nM | 153 nM | > 1000 nM | > 10000 nM |
| C[C@@H](O)[C@@H]1NC(=O)[C@H](CCCCN)NC(=O)[C@H](Cc2c[nH]c3ccccc23)NC(=O)N(C)[C@H](C(=O)c2ccccc2)NC(=O)[C@H](Cc2ccccc2)NC(=O)[C@@H](N)CSSC[C@@H](C(=O)O)NC(=O)[C@H](Cc2ccccc2)NC1=O (stereo in doubt) | 725 nM | > 1000 nM | 133 nM | > 1000 nM | > 10000 nM |
| C[C@@H](O)[C@@H]1NC(=O)[C@H](CCCCN)NC(=O)[C@@H](Cc2c[nH]c3ccccc23)NC(=O)N(C)[C@@H](C(=O)c2ccccc2)NC(=O)[C@H](Cc2ccccc2)NC(=O)[C@@H](N)CSSC[C@@H](C(=O)O)NC(=O)[C@H](Cc2ccccc2)NC1=O (stereo in doubt) | 447 nM | 460 nM | 5.2 nM | 768 nM | > 1000 nM |
